Assay outcomes from PubChem BioAssay.
Rows were chosen to be rich in hits. Some 2.9% of all compounds tested hit in one or more screens of this group.
SUMO Mot1 rescue: SUMOylation pathway inhibition by Mot1-301 growth rescue; 320,000 compounds, 1% hits; S. cerevisiae Mot1-301 growth rescue, ATP luminescence, 38.5C; percent above DMSO median, 100 means doubled; growth rescue, % at 18.8 µM;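 active = every valid replicate shows activation above 250% relative to neutral control wells; inactive = the rest, any valid replicate at or below 250%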;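 also: OY570 slx delta 5 strain wells were the positive control but not used for scaling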
FID counter: fluorescent intercalator displacement, NS3 helicase counter-screen; 290,000 compounds, 0.17% hits; inhibition, % at 7.9 µM; DNA fluorescent intercalator displacement, fluorescence; AID 1845; in the data active = inhibition above about 37%;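 also: 0% = vehicle and 100% = reference compound; higher means more ethidium bromide displaced from hairpin DNA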
IMP-1 inhibitor: blocks Pseudomonas aeruginosa IMP-1 metallo-beta-lactamase | purified IMP-1, nitrocefin hydrolysis, epi-absorbance fluorescence | inhibition, % at 5.6 µM | 290,000 compounds, 0.45% hits;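 active = inhibition above the mean plus 3 SD of all compounds in the same screening run, cut at about 4.5% in these data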;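 also: 0% = IMP-1 with DMSO and 100% = DMSO wells lacking enzyme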
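System – purified recombinant IMP-1 beta-lactamase · Input – IMP-1 dispensed at 0.2 nM · Timing – 15 min preincubation plus 25 min reaction at 25 °C · Signal – Epi-absorbance fluorescence, 480 nm excitation, 530 nm emission · Measure – percent IMP-1 inhibition derived from blank-referenced optical density · Controls – Enzyme-plus-DMSO low control, enzyme-free DMSO high control · Replication – singlicate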
VIM-2 inhibitor: inhibitors of Pseudomonas aeruginosa VIM-2 metallo-beta-lactamase; purified VIM-2, nitrocefin hydrolysis, epi-absorbance fluorescence; inhibition, % at 5.6 µM; 290,000 compounds, 0.89% hits; AID 1527;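 active = inhibition above the mean of all tested compounds plus 3 SD, cutoff set per screening run, cut at about 7.5% in these data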;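 also: red hydrolysis product quenches plate fluorescence so inhibitors raise well fluorescence; 0% = enzyme with DMSO and 100% = DMSO without enzyme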
NALP1 yeast inh: inhibitors of NALP1 inflammasome in yeast; S. cerevisiae NALP1/ASC/caspase-1 growth, X-gal OD620, 72 h; inhibition, % at 10 µM; 280,000 compounds, 0.61% hits; in the data active = inhibition mostly above about 24%, no sharp cut-off; inactive = mostly below about 32%
SUMO HTRF inh: SUMOylation inhibition; P63279; HTRF SUMOylation assay, SAE1/SAE2 + UBC9, in vitro; inhibition, % at 35 µM; 290,000 compounds, 0.36% hits; AID 2006; in the data active = inhibition above about 50%, passing the limit was not always enough
Target sequence (P63279 whole entry, looked up): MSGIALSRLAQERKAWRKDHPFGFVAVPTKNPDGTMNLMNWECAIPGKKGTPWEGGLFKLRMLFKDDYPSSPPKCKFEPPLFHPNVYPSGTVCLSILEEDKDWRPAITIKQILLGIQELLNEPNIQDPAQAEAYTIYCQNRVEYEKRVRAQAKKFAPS
Starred values were filed as active, the others as inactive; ! = repeats disagree.

What do the screens show for `CCCCCC(=O)Oc1cccc(N2C(=O)C3CCCCC3C2=O)c1` (stereo not drawn)?
SUMO Mot1 rescue: 266; FID counter: -33; IMP-1 inhibitor: -3; VIM-2 inhibitor: -1; NALP1 yeast inh: -5; SUMO HTRF inh: 0

What do the screens show for `NC(=S)N=Nc1c(O)n(CCCl)c2ccc(Cl)cc12`?
SUMO Mot1 rescue: 341*; FID counter: -1; IMP-1 inhibitor: -3; VIM-2 inhibitor: 5; NALP1 yeast inh: 12; SUMO HTRF inh: -2

How did Cc1ccc([N+](=O)[O-])cc1NC(=S)NC(=O)C(C)(C)C do in these assays?
SUMO Mot1 rescue: -9; FID counter: 8; IMP-1 inhibitor: 5.1*; VIM-2 inhibitor: 3; NALP1 yeast inh: -8; SUMO HTRF inh: -14

How did CCc1nnc(NC(=O)CSc2nnc(CNC(=O)c3cc(OC)c(OC)c(OC)c3)o2)s1 do in these assays?
SUMO Mot1 rescue: -10; FID counter: -55; IMP-1 inhibitor: -4; VIM-2 inhibitor: -6; NALP1 yeast inh: 27; SUMO HTRF inh: 14

How did Cc1ccc(NC2c3ncccc3C(=O)N2Cc2cccs2)cc1 (stereo not drawn) do in these assays?
SUMO Mot1 rescue: 0; FID counter: -18; IMP-1 inhibitor: -3; VIM-2 inhibitor: -3; NALP1 yeast inh: -19; SUMO HTRF inh: 30

What do the screens show for `Cc1ccc(OC(=O)C2CCN(C(=O)c3ccccc3C)CC2)c(Br)c1`?
SUMO Mot1 rescue: 4

How did Cc1ccc(-c2nc(CSCC(=O)Nc3cc(C)on3)c(C)o2)cc1 do in these assays?
SUMO Mot1 rescue: 17; FID counter: -14; IMP-1 inhibitor: -3; VIM-2 inhibitor: 2; NALP1 yeast inh: 5; SUMO HTRF inh: 18

What do the screens show for `Cc1ccc2nc(-c3cccc(N)c3)[nH]c2c1`?
SUMO Mot1 rescue: 156; FID counter: 4; IMP-1 inhibitor: -5; VIM-2 inhibitor: 0; NALP1 yeast inh: -65; SUMO HTRF inh: 22

How did Cc1ccc2nc3c(cc(S(=O)(=O)c4ccccc4)c(=N)n3Cc3ccco3)c(=O)n2c1 do in these assays?
SUMO Mot1 rescue: -5; FID counter: -1; IMP-1 inhibitor: -2; VIM-2 inhibitor: -1; NALP1 yeast inh: -3; SUMO HTRF inh: 80*

Results for COc1ccccc1NC1=C(NC(C)=O)C(=O)c2ccccc2C1=O ?
FID counter: 3; IMP-1 inhibitor: -4; VIM-2 inhibitor: -2; NALP1 yeast inh: -2; SUMO HTRF inh: -1

What do the screens show for `CCCCCn1nc(C(=O)OCc2nc(N)nc(Nc3ccccc3)n2)c2ccccc2c1=O`?
SUMO Mot1 rescue: 14

What do the screens show for `O=C(CCS(=O)(=O)c1ccc(Br)cc1)NCc1ccc(F)cc1`?
SUMO Mot1 rescue: 10; FID counter: -6; IMP-1 inhibitor: 28*; VIM-2 inhibitor: -2; NALP1 yeast inh: 28; SUMO HTRF inh: 8

How did Cc1cc(C)nc(NC(=O)CN2C(=O)c3ccccc3S2(=O)=O)n1 do in these assays?
SUMO Mot1 rescue: 6

What do the screens show for `Nc1ccc(-c2nc3ccccc3[nH]2)cc1`?
SUMO Mot1 rescue: 1; FID counter: 11; IMP-1 inhibitor: -4; VIM-2 inhibitor: -1; SUMO HTRF inh: 15

What do the screens show for `Nc1c(Cl)ncnc1N/N=C/c1ccc2ccccc2n1`?
SUMO Mot1 rescue: 2; FID counter: 3; IMP-1 inhibitor: -5; VIM-2 inhibitor: -4; NALP1 yeast inh: 44; SUMO HTRF inh: 14

How did COc1cccc(NC(=O)C23CCC(C)(C(=O)O2)C3(C)C)c1 (stereo not drawn) do in these assays?
FID counter: -7; IMP-1 inhibitor: -3; VIM-2 inhibitor: -4; NALP1 yeast inh: 39*; SUMO HTRF inh: 9

Results for CCN1C(=O)[C@@H]2[C@@H](c3ccc(-c4ccc(Cl)c(Cl)c4)c(OC)c3)N3CCC[C@@]3(C(=O)OC)[C@@H]2C1=O ?
SUMO Mot1 rescue: 11

Results for Cc1cc(Nc2cccc(Cl)c2)c2ccccc2n1 ?
SUMO Mot1 rescue: 5; FID counter: 8; IMP-1 inhibitor: -3; VIM-2 inhibitor: 0; NALP1 yeast inh: 15; SUMO HTRF inh: 5

How did Cc1c(CCC(=O)NCCCn2ccnc2)c(=O)oc2cc3oc4c(c3cc12)CCCC4 do in these assays?
SUMO Mot1 rescue: 3; FID counter: 6; IMP-1 inhibitor: -1; VIM-2 inhibitor: 6; NALP1 yeast inh: -12; SUMO HTRF inh: 34

Results for COc1cccc(/C=C2\Sc3ccc(C(=O)NCc4cccnc4)cc3N(C)C2=O)c1 ?
SUMO Mot1 rescue: 17; FID counter: -25; IMP-1 inhibitor: -1; VIM-2 inhibitor: 0; NALP1 yeast inh: 2; SUMO HTRF inh: 4

How did CN(C)c1nc(N(C)C)nc(N(C#N)CN2C(=O)c3ccccc3C2=O)n1 do in these assays?
SUMO Mot1 rescue: -7; FID counter: -9; IMP-1 inhibitor: -2; VIM-2 inhibitor: 1; NALP1 yeast inh: 27; SUMO HTRF inh: 7

What do the screens show for `COc1cccc2c(=O)c3ccoc3n(C)c12`?
SUMO Mot1 rescue: 350*; FID counter: -6; IMP-1 inhibitor: -2; VIM-2 inhibitor: 8; NALP1 yeast inh: 2; SUMO HTRF inh: 10

Results for CSc1ccccc1C(=O)N1CCC(n2nccc2NC(=O)C(C)(C)C)CC1 ?
SUMO Mot1 rescue: -18; FID counter: -14; IMP-1 inhibitor: 1; VIM-2 inhibitor: -1; NALP1 yeast inh: 7; SUMO HTRF inh: 16

How did COc1cccc(-c2nnc(NC(=O)c3ccc(Cl)s3)o2)c1 do in these assays?
SUMO Mot1 rescue: -1; FID counter: -11; IMP-1 inhibitor: -2; VIM-2 inhibitor: -1; NALP1 yeast inh: 20; SUMO HTRF inh: 39

Results for Cc1cc(Nc2ccc3c(c2)OCCO3)c2cc(Cl)ccc2n1 ?
SUMO Mot1 rescue: -5; FID counter: 22; IMP-1 inhibitor: 0; VIM-2 inhibitor: 8.2*; NALP1 yeast inh: 37; SUMO HTRF inh: 5

How did Fc1ccc(-c2nc3ccccc3[nH]2)cc1 do in these assays?
SUMO Mot1 rescue: -9; FID counter: 2; IMP-1 inhibitor: -3; VIM-2 inhibitor: -2; NALP1 yeast inh: 36*; SUMO HTRF inh: 10

Results for CCN1CCCC(OC(=O)c2cc(-c3ccc(C)cc3)nc3ccccc23)C1 (stereo not drawn) ?
SUMO Mot1 rescue: 7; FID counter: 38*; IMP-1 inhibitor: 0; VIM-2 inhibitor: 4; NALP1 yeast inh: 3; SUMO HTRF inh: -4

What do the screens show for `c1cnc2c(c1)ccc1cccnc12`?
SUMO Mot1 rescue: 14; FID counter: 4; IMP-1 inhibitor: -6; VIM-2 inhibitor: -2; NALP1 yeast inh: 54*!; SUMO HTRF inh: -56

How did Nc1ccc2nc(-c3cccc(-c4nc5ccc(N)cc5[nH]4)n3)[nH]c2c1 do in these assays?
SUMO Mot1 rescue: 0; FID counter: 31; IMP-1 inhibitor: -5; VIM-2 inhibitor: 10.0*; NALP1 yeast inh: -11; SUMO HTRF inh: -5

Results for O=C(CN1C(=O)NC2(CCc3ccccc32)C1=O)Nc1ccccc1C(F)(F)F (stereo not drawn) ?
SUMO Mot1 rescue: 6
